Lipid droplet – modulators of hepatic lipid droplet formation; AML12 mouse hepatocytes, oleate lipid droplets, BODIPY imaging; inhibition, % at 6.5 µM; hit rate 0.4% among 240,000; AID 1656;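 active means lipid droplet intensity inhibited by at least 50%, with more than 500 cells counted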
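Test system: AML12 hepatocytes (mouse); reagent: oleate loading, 100 µM; dosing: one dose, 6.5 µM compound; incubation: overnight exposure; signal: fluorescence imaging, 20x objective, two fields per well; read-out basis: % inhibition of corrected integrated BODIPY droplet signal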
NRP1-CendR mod – modulators of CendR peptide binding to human neuropilin-1; hit rate 0.85% among 360,000; FAM-RPARPAR peptide binding to NRP-1, fluorescence polarization; inhibition, % at 25 µM; O14786;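 active means inhibition or corrected inhibition above about 18%, plus a signal ratio from 0.5 to 1.5, limit read from the data, passing the limit was not always enough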
Target sequence (O14786 whole entry, looked up): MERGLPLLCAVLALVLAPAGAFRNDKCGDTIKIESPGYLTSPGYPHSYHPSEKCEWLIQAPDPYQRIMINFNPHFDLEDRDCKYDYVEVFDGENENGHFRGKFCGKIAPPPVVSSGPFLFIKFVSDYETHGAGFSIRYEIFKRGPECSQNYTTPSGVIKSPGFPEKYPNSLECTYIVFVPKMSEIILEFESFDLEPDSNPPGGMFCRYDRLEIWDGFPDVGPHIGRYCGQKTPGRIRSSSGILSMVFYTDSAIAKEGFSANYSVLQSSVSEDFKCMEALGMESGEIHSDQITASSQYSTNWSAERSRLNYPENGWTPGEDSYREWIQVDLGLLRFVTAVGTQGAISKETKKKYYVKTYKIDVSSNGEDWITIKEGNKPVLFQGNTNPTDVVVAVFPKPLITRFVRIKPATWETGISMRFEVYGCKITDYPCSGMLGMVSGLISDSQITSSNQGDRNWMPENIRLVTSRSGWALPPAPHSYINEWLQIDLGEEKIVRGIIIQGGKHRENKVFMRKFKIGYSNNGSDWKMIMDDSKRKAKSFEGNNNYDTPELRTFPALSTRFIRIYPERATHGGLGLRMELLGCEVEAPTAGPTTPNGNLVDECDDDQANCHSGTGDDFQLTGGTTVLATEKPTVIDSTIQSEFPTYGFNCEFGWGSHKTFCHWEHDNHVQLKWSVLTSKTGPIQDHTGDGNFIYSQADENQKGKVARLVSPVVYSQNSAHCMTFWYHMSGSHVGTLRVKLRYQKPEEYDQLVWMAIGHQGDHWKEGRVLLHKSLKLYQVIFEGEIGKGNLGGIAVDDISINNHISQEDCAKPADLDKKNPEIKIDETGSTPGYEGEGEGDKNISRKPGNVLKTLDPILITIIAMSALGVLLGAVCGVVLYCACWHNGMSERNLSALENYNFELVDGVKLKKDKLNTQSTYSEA
HTR2A ag – mouse HTR2A agonism via beta-arrestin recruitment | P35363 | CHO-K1 mHTR2A beta-arrestin complementation, luminescence; percent of 30 µM serotonin response | activation, % at 7.6 µM | hit rate 0.66% among 360,000 | AID 624169;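 active means activation above a run cutoff, the mean activation of all tested compounds plus 3 SD, cut at about 14% in these data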;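 further: 0% = plate median of compound wells and 100% = 30 µM serotonin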
M18AAP inhibitor – blocks P. falciparum M18 aspartyl aminopeptidase; recombinant PfM18AAP, H-Glu-NHMec fluorogenic cleavage; inhibition, % at 7.35 µM; hit rate 1.2% among 290,000; AID 1822;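 active means inhibition above the campaign mean inhibition over all tested compounds plus 3 SD, cut at about 28% in these data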;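 further: 0% = plate median of test compound wells and 100% = 2 mM ZnCl2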
Arrestin-AP2 inh – blocks beta-arrestin peptide binding to AP2 adaptin; inhibition, % at 10 µM; FITC-arrestin peptide / GST-AP2 beads, flow cytometry; AP2 beta2 appendage carries R879A mutation; hit rate 0.31% among 340,000;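 active means inhibition above a set limit, near 3 SD of compounds lacking own fluorescence, cut at about 54% in these data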;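 further: plate controls were DMSO wells for no effect and 5 µM unlabelled arrestin peptide for full effect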
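Assay system: GST-AP2 R879A bound to glutathione beads, E. coli-expressed; Medium: PBS with 0.05% Tween 20 and 0.1% BSA; Also added: fluorescein-tagged arrestin peptide at 50 nM final; Timing: 12 min plus 1 h, RT; Measured by: flow cytometry, FL1 (488/535 nm); Evaluation: percent drop in bead-associated FITC signal.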
sPLA2-III inh – Blocks human group III sPLA2 activity; inhibition, % at 12.2 µM; QFRET BODIPY PC-A2 liposome hydrolysis, fluorescence; hit rate 0.56% among 370,000; Q9NZ20;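 active means inhibition above mean plus 3 SD of compounds lying within the high and low control bounds, cut at about 19% in these data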;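 further: 0% = median of test compound wells and 100% = no enzyme DMSO wells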
* = called active by the depositor; · = no result given. Sampled rows, rich in hits. Any-hit rate of the full collection: about 3.3%.

SMILES	Lipid droplet	NRP1-CendR mod	HTR2A ag	M18AAP inhibitor	Arrestin-AP2 inh	sPLA2-III inh
Cc1nn(CCO)c(N)c1C1(O)C(=O)Nc2c(Cl)cc(Cl)cc21 (stereo not drawn)	1	24*	-1	-14	14	-1
Fc1ccc(NC(=S)Nc2ccccc2OC(F)F)cc1Cl	-42	-5	-2	0	4	-4
O=C(NCc1ccccc1OC(F)(F)F)C1CCC(=O)N(Cc2ccccn2)C1 (stereo not drawn)	18	8	2	0	16	1
COC(=O)[C@]12C[C@H](CC(=O)N3CCSCC3)C(=O)N(CCC3=CCCCC3)C1=C[C@H](C1CCCC1)O[C@@H]2C	·	·	·	·	·	0
CCOc1cc(C2CC(=O)N3CN(C4CCCCC4)CSC3=C2C#N)ccc1O (stereo not drawn)	-1	-8	0	31*	17	-7
Cc1ccc(C(=O)NCCN2CCC(n3c(=O)[nH]c4ccccc43)CC2)cc1C	·	3	-5	·	·	1
O=C(Cc1cccc([N+](=O)[O-])c1)Nc1cccc(C(=O)N2CCOCC2)c1	·	7	-1	·	·	-1
CCOc1ccc(N(CC(=O)N2CCC(Cc3ccccc3)CC2)S(C)(=O)=O)cc1	0	29*	1	-6	8	-12
CC(C)CCC(C)N=Cc1c(O)n(Cc2ccccc2)c(=O)c2ccccc12 (stereo not drawn)	-21	-10	-2	-1	31	-6
C=CCn1nc(-c2ccccc2)cc1C(=O)OCC	·	28*	6	·	9	7
COc1ccc(C(=O)/C=C(\Nc2ccc(F)cc2)c2ccc(OC)cc2OC)c(OC)c1	·	·	·	·	·	-14
COc1ccc(-c2cscc2N)cc1	·	·	·	·	·	8
Cc1cccc(C(=O)NC(=S)Nc2ccccc2C(=O)O)c1	-2	4	4	4	41	-1
O=C(C(=O)N1CCC(Cc2ccccc2)CC1)c1cccc(Br)c1	·	-4	-4	·	·	5
c1cn2c(NC3CCCCC3)c(-c3ccc(SC4CCCCC4)cc3)nc2cn1	·	-40	-3	·	14	-2
CCCCNc1cc(NC(C)=O)cc2cc(OC)c(OC)cc12	·	-69	1	28*	9	10
CCOc1ccc(S(=O)(=O)NC2=NCCCCC2)cc1	·	18*	5	·	-10	2
CN(C)[C@H]1CCN(c2ccc3c(c2)OCCCN(C2CC2)S3(=O)=O)C1	·	·	·	·	·	4
C[C@@H]1CN([C@@H](C)CO)C(=O)c2cc(Br)cnc2O[C@H]1CN(C)C(=O)Nc1ccc(F)cc1	·	-6	1	·	·	-3
CCOc1cc(C2C3=C(CC(C)(C)CC3=O)N(CCCOC)C3=C2C(=O)CC(C)(C)C3)ccc1O	-3	8	5	31*	4	-6
COc1ccc(N2CCN(C(=O)c3ccc(CNS(=O)(=O)c4ccc(C)cc4)cc3)CC2)cc1	5	9	5	4	-2	-11
O=C1NC[C@@H](c2ccccc2)OC(=O)[C@@H](Cc2ccc(F)cc2)CC/C=C/C[C@@H]1CC(=O)N(CCO)Cc1ccccc1	·	31*	-18	·	·	-33
O=C(CCCOc1ccc(Cl)cc1Cl)N1CCc2ccccc2C1	-10	29*	11	-9	4	-5
O=C(NCc1ccccc1)C(C1CC1)n1c(CSCCOc2ccccc2)nc2ccccc21 (stereo not drawn)	·	9	-4	·	·	-29
O=C1CC(c2ccc(Cl)cc2)CC(O)=C1C=NCCO (stereo not drawn)	-4	16*	-2	-4	-20	-1
SMILES	Lipid droplet	NRP1-CendR mod	HTR2A ag	M18AAP inhibitor	Arrestin-AP2 inh	sPLA2-III inh
CCOc1ccc(NS(=O)(=O)c2cc(Cl)ccc2OC)cc1	0	22*	-3	8	2	-45
Cc1ccccc1/C=N/Nc1nc2ccccc2c(=O)n1O	·	-7	6	31*	43	-6
Cc1ccc(-n2c(C)nnc2SCC(=O)Nc2ccccc2)cc1	-10	20*	-5	-2	0	-7
O=C(O)C1CCCC2CN3CCc4c([nH]c5ccccc45)C3C(O)C21 (stereo not drawn)	10	14	12	28*	34	-6
Clc1cccc(COn2c(-c3ccc(Cl)cc3Cl)nc3ncccc32)c1	1	5	-3	-10	-2	-30
CCc1ccc(CNC(=O)C2CCCN(S(=O)(=O)N3CC(C)CC(C)C3)C2)cc1 (stereo not drawn)	-26	22*	-5	-5	21	5
CCCCN(C=O)c1c(CC)nc2c(OCc3ccc(Cl)cc3Cl)cccn12	·	3	-2	·	·	-4
COCCn1nnnc1CN(Cc1cccnc1)Cc1cc2cc(OC)ccc2[nH]c1=O	·	5	1	29*	1	4
Cc1ccc(NC(=O)[C@@H](Cc2ccccc2)NC(=O)[C@H]2O[C@@H](n3ccc(=O)[nH]c3=O)[C@H](O)[C@@H]2O)cc1C	·	·	·	·	·	-8
COc1ccc2nc(C)cc(SCC(=O)N/N=C/c3cccc4ccccc34)c2c1	13	-14	-2	3	-3	-12
COCCn1c(SCC(=O)Nc2ccccc2OC)nc2c([nH]c3ccccc32)c1=O	-2	26*	5	2	-6	-1
O=C(COC(=O)C12CC3CC(CC(C3)C1)C2)Nc1nc2c(F)c(F)c(F)cc2s1	-1	31*	-1	-13	2	0
CC(=O)Nc1c(C)ccc(CNC(=O)COc2ccc(F)cc2)c1C	5	10	-1	-11	2	-4
CCn1c(=NC(=O)CSCC(=O)Nc2nccs2)sc2ccccc21	1	32*	6	-6	-9	0
Cc1ccc(S(=O)(=O)NCC2CCN(C(=O)C(=O)c3cccs3)CC2)cc1	·	·	·	·	·	0
COC(=O)C1=C(C)N(Cc2ccc(C(F)(F)F)cc2)C(=NCc2ccccc2C(F)(F)F)NC1c1ccc(C(F)(F)F)cc1 (stereo not drawn)	·	·	·	·	·	-10
O=C1c2c(O)cc(O)cc2O[C@H](c2ccc(O)c(O)c2)[C@H]1O	·	-5	3	79*	6	1
CCOC(=O)C1C(c2ccc(O)c(O)c2)NC(=S)NC1(O)C(F)(F)F (stereo not drawn)	8	-8	1	65*	-21	8
CC(C)C(=O)NNc1nc2ccccc2s1	-19	-5	3	11	-5	11
O=C1C=C(c2cccc3c2Oc2ccccc2S3)C[C@@H](c2ccc3c(c2)OCO3)C1	·	·	·	·	·	-5

Screening results (PubChem BioAssay)
